ChEMBL document CHEMBL3259598, “Lignan dicarboxylates and terpenoids from the flower buds of Cananga odorata and their inhibitory effects on melanogenesis” (J Nat Prod, 2014)

What was measured:
[1] = Inhibition of melanogenesis in mouse B16-4A5 cells at 1 uM after 72 hrs by spectrophotometry relative to control; type: functional; details: B16-4A5, 72 h
Method in brief: (§1)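 Murine B16 melanoma 4A5 cells seeded at 2.0 × 10^4 cells/well in 24-well plates and cultured 24 h, then given test compound (DMSO, final 0.1%) plus 1 mM theophylline for 72 h. Cells trypsinized, washed and lysed in 1 M NaOH at 80 °C for 30 min; lysate absorbance read at 405 nm. Inhibition is corrected for cell viability, mean ± SEM (n = 4); IC50 determined graphically.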

[2] = Inhibition of melanogenesis in mouse B16-4A5 cells at 100 uM after 72 hrs by spectrophotometry relative to control; type: functional; details: B16-4A5, 72 h; method in brief: as §1
[3] = Cytotoxicity against mouse B16-4A5 cells assessed as viable cells at 30 uM after 72 hrs by WST-8 assay; type: cell-based; details: read-out: Activity
Method in brief: (§2)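 B16 melanoma 4A5 cells (DMEM, 4.5 g/L glucose, 10% FBS, 37 °C, 5% CO2) seeded at 5.0 × 10^4 cells/well in 96-well plates, grown 24 h, then exposed to test compound (DMSO, final 0.1%) for 70 h. After a PBS wash, cells were given DMEM plus WST-8 for 2 h more. Formazan read at 450 nm (reference 655 nm).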

[4] = Inhibition of melanogenesis in mouse B16-4A5 cells at 3 uM after 72 hrs by spectrophotometry relative to control; type: functional; details: B16-4A5, 72 h; method in brief: as §1
[5] = Inhibition of melanogenesis in mouse B16-4A5 cells at 30 uM after 72 hrs by spectrophotometry relative to control; type: functional; details: B16-4A5, 72 h; method in brief: as §1
[6] = Inhibition of melanogenesis in mouse B16-4A5 cells at 10 uM after 72 hrs by spectrophotometry relative to control; type: functional; details: B16-4A5, 72 h; method in brief: as §1
[7] = Inhibition of melanogenesis in mouse B16-4A5 cells after 72 hrs by spectrophotometry relative to control; type: functional, cell-based; method in brief: as §1
[8] = Cytotoxicity against mouse B16-4A5 cells assessed as viable cells at 10 uM after 72 hrs by WST-8 assay; type: cell-based; details: read-out: Activity; method in brief: as §2
[9] = Inhibition of melanogenesis in mouse B16-4A5 cells at 1000 uM after 72 hrs by spectrophotometry relative to control; type: functional; details: B16-4A5, 72 h
Method in brief: (§3)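 B16 melanoma 4A5 cells were grown in DMEM (4.5 g/L glucose) with 10% FBS and penicillin/streptomycin at 37 °C, 5% CO2, then seeded at 2.0 × 10^4 cells/well. After 24 h, compound (DMSO stock, 0.1% DMSO final) was added with 1 mM theophylline for 72 h. Cells were trypsinized, washed, lysed in 1 M NaOH (80 °C, 30 min) and read at 405 nm. Inhibition was corrected for WST-8 viability; mean ± SEM, n = 4.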

[10] = Inhibition of melanogenesis in mouse B16-4A5 cells at 300 uM after 72 hrs by spectrophotometry relative to control; type: functional; details: B16-4A5, 72 h; method in brief: as §3
[11] = Mus musculus, B16-4A5, 72 h, read-out: IC50

Compound | IC50 [7] [µM] | IC50 [7, 11] [µM] | inhibition at 1 µM [1] [%] | inhibition at 100 µM [2] [%] | viability at 72 h, 30 µM [3] [%] | inhibition at 3 µM [4] [%] | inhibition at 30 µM [5] [%] | inhibition at 10 µM [6] [%] | viability at 72 h, 10 µM [8] [%] | inhibition at 1000 µM [9] [%] | inhibition at 300 µM [10] [%]
COC(=O)C(=C/c1ccc(OC)cc1)/C(=C\c1ccc(OC)c(OC)c1)C(=O)OC | – | – | 49 | 11.5 | > 74.5 | 48.4 | 35.9 | 43.6 | – | – | –
O=C[C@]1(/C=C\O[C@@H]2O[C@H](CO)[C@@H](O)[C@H](O)[C@H]2O)CC[C@H](COC(=O)/C=C/c2ccc(O)c(O)c2)C[C@@H]1O | > 100 | – | -3.8 | 12.2 | > 95.2 | -8.5 | 11.4 | 9.3 | – | – | –
O=C[C@]1(/C=C\O[C@@H]2O[C@H](CO)[C@@H](O)[C@H](O)[C@H]2O)CC[C@H](COC(=O)C(=C/c2ccc(O)cc2)/C(=C\c2ccc(O)c(O)c2)C(=O)OC[C@H]2CC[C@](C=O)(/C=C\O[C@@H]3O[C@H](CO)[C@@H](O)[C@H](O)[C@H]3O)[C@@H](O)C2)C[C@@H]1O | > 100 | – | 28.6 | 16.7 | > 95.2 | 30.2 | 34.8 | 31.8 | – | – | –
COc1ccc(/C=C(C(=O)OC[C@H]2CC[C@](CO)(CCO)[C@@H](O)C2)\C(=C/c2ccc(OC)c(OC)c2)C(=O)OC[C@H]2CC[C@](CO)(CCO)[C@@H](O)C2)cc1 | – | – | 34.4 | -15.7 | 68.8 | 24.1 | -19.9 | 8.1 | 82 | – | –
CO[C@H]1C[C@]2(CC[C@H](COC(=O)/C=C/c3ccc(O)c(O)c3)C[C@@H]2O)[C@H](OC)O1 | 19.3 | – | 13.5 | 81.2 | > 80.3 | 16.9 | 60 | 36.4 | – | – | –
O=C(OC[C@H]1CC[C@](CO)(CCO[C@@H]2O[C@H](CO)[C@@H](O)[C@H](O)[C@H]2O)[C@@H](O)C1)C(=C/c1ccc(O)cc1)/C(=C\c1ccc(O)c(O)c1)C(=O)OC[C@H]1CC[C@](CO)(CCO[C@@H]2O[C@H](CO)[C@@H](O)[C@H](O)[C@H]2O)[C@@H](O)C1 | > 100 | – | 22.3 | 25.3 | > 80.3 | 27.2 | 32.3 | 27.3 | – | – | –
O=C[C@]1(/C=C\O[C@@H]2O[C@H](CO)[C@@H](O)[C@H](O)[C@H]2O)CC[C@H](COC(=O)C2=Cc3cc(O)c(O)cc3[C@@H](c3ccc(O)cc3)[C@@H]2C(=O)OC[C@H]2CC[C@](C=O)(/C=C\O[C@@H]3O[C@H](CO)[C@@H](O)[C@H](O)[C@H]3O)[C@@H](O)C2)C[C@@H]1O | > 100 | – | 9.2 | 8.7 | > 80.3 | 8.7 | 2.9 | 3.6 | – | – | –
O=C[C@]1(CCO[C@@H]2O[C@H](CO)[C@@H](O)[C@H](O)[C@H]2O)CC[C@H](COC(=O)C(=C/c2ccc(O)cc2)/C(=C\c2ccc(O)c(O)c2)C(=O)OC[C@H]2CC[C@](C=O)(CCO[C@@H]3O[C@H](CO)[C@@H](O)[C@H](O)[C@H]3O)[C@@H](O)C2)C[C@@H]1O | – | – | 8.1 | 29.8 | > 95.2 | 18 | 24.2 | 18.4 | – | – | –
OC[C@H]1O[C@@H](Oc2ccc(O)cc2)[C@H](O)[C@@H](O)[C@@H]1O [ARBUTIN] | – | 174 | – | 38.1 | – | – | 20.4 | 10.6 | – | 83.7 | 61.5
OC[C@H]1CC[C@](CO)(CCO[C@@H]2O[C@H](CO)[C@@H](O)[C@H](O)[C@H]2O)[C@@H](O)C1 | – | – | 16.1 | -9.4 | > 80.3 | 17.9 | -2.5 | 15.3 | – | – | –
O=C(OC[C@H]1CC[C@](CO)(CCO)[C@@H](O)C1)C(=C/c1ccc(O)cc1)/C(=C\c1ccc(O)c(O)c1)C(=O)OC[C@H]1CC[C@](CO)(CCO)[C@@H](O)C1 | – | 5 | 36.1 | 44.2 | > 95.2 | 45 | 49.8 | 59 | – | – | –
CO[C@@H]1C[C@]2(CC[C@H](COC(=O)/C=C/c3ccc(O)c(O)c3)C[C@@H]2O)[C@@H](OC)O1 | 3.6 | – | 34.7 | 66.8 | > 95.2 | 42.8 | 62.8 | 65.2 | – | – | –
OCC[C@@]1(CO)CC[C@H](CO)C[C@@H]1O | – | 2 | 45 | 25.6 | > 95.2 | 55.1 | 51.6 | 55.9 | – | – | –
O=C[C@]1(/C=C\O[C@@H]2O[C@H](CO)[C@@H](O)[C@H](O)[C@H]2O)CC[C@H](COC(=O)C2=Cc3ccc(O)c(O)c3[C@@H](c3ccc(O)cc3)[C@@H]2C(=O)OC[C@H]2CC[C@](C=O)(/C=C\O[C@@H]3O[C@H](CO)[C@@H](O)[C@H](O)[C@H]3O)[C@@H](O)C2)C[C@@H]1O | > 100 | – | 12.8 | -27.9 | > 80.3 | 14.9 | 8.4 | 9.4 | – | – | –

The next lines start with results.

IC50 [7] [µM] | IC50 [7, 11] [µM] | Compound | inhibition at 1 µM [1] [%] | inhibition at 100 µM [2] [%] | viability at 72 h, 30 µM [3] [%] | inhibition at 3 µM [4] [%] | inhibition at 30 µM [5] [%] | inhibition at 10 µM [6] [%] | viability at 72 h, 10 µM [8] [%] | inhibition at 1000 µM [9] [%] | inhibition at 300 µM [10] [%]
> 100 | – | CC(C)[C@@H]1CC[C@@]2(C)[C@H](O)CCC(C=O)=C[C@@H]12 [APHANAMOL II] | 37.6 | 42.1 | > 74.5 | 34.3 | 28.3 | 32.9 | – | – | –
17.3 | – | C=C1/C=C/[C@H](C(C)C)CCC(=C)[C@H](O)CC1 | 28.9 | 62.2 | > 95.2 | 30.5 | 61.2 | 40.6 | – | – | –
26.2 | – | CC(C)[C@@H]1CC[C@@](C)(O)[C@H]2CCC(C=O)=C[C@@H]12 | 19.2 | 66.3 | > 80.3 | 29.9 | 50.8 | 35.8 | – | – | –
8.4 | – | C=C1CC[C@@H](O)[C@]2(C)CC[C@@H](C(C)C)[C@H](O)[C@@H]12 | 42.3 | 59.2 | > 74.5 | 39.7 | 54.7 | 53.8 | – | – | –
2.5 | – | CC(C)[C@H]1CC[C@]2(C)C(=O)CCC(C=O)=C[C@@H]12 | 45.5 | 80.6 | > 95.2 | 50.3 | 68.5 | 57.6 | – | – | –
5.1 | – | CC(C)[C@@H]1CC[C@@](C)(O)[C@@H]2CCC(C=O)=C[C@H]21 | 25 | 48.8 | > 80.3 | 45.5 | 65.9 | 64 | – | – | –
– | 3 | CC1(C)C[C@H](OC(=O)c2ccccc2)[C@@]23CC[C@@H](O)[C@@](C)(CC[C@H]12)C3 | 45.3 | – | 7.9 | 40.2 | – | 66.7 | 75.9 | – | –
57.5 | – | CC(C)[C@H]1CC[C@]2(C)[C@@H](O)CCC(C=O)=C[C@@H]12 | -4.4 | 58.8 | > 80.3 | 9.2 | 37.7 | 14.7 | – | – | –
